Lipid droplet – inhibitors of hepatocyte lipid droplet formation, primary screen, imaging, high-throughput imaging, BODIPY stain; AML12 mouse hepatocytes, oleate lipid droplets; inhibition, % at 6.5 µM; actives 0.4% (n = 240,000); AID 1656, 2009;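 active = lipid droplet intensity inhibited by at least 50%, with more than 500 cells counted; inconclusive = wells with under 300 cells, treated as cytotoxic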
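Material – mouse AML12 hepatocyte cell line, fixed after treatment · Compound dosing – one dose, 6.5 µM compound · Times – compound with oleate, overnight · Measured by – Image-based BODIPY and DAPI two-channel analysis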
TAG inh – inhibitors of triacylglycerol accumulation, primary screen, cell-based, uHTS, fluorescence, H9c2; H9c2 cells, Nile Red lipid (TAG) fluorescence; cells loaded with 200 µM oleic acid; inhibition, % at 12.5 µM; actives 0.66% (n = 230,000); AID 651582, 2012;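 active = pattern-corrected inhibition of lipid staining of at least 50% with the nuclear-stain viability signal not falling by more than 50%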
Jurkat NFkB inh – inhibitors of induced NF-kB luciferase reporter, primary screen, TCR NF-kB activation inhibitor project, cell-based, luminescence, uHTS; Jurkat, PMA/ionomycin-induced NF-kB luciferase reporter; inhibition, % at 4 µM; actives 0.53% (n = 330,000); in the data active = inhibition above about 50%
Gli-Sufu block – Gli-Sufu pathway antagonists, primary screen, luciferase luminescence, Sufu-KO-LIGHT cells, uHTS | Sufu-KO-LIGHT fibroblasts, Gli luciferase reporter luminescence | inhibition, % at 5 µM | actives 0.74% (n = 340,000) | AID 588413, 2011;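 active = inhibition above about 55%, limit read from the data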
697 NFkB inh – inhibitors of PMA/ionomycin-induced NF-kB reporter, 697 cells, primary screen, B-cell NF-kB inhibitor project, cell-based, luminescence, uHTS; 697 B-cell NF-kB luciferase reporter, 16 h; inhibition, % at 4 µM; actives 0.33% (n = 330,000); AID 435022, 2010; in the data active = inhibition above about 35%
iPSC survival up – enhancers of single-cell hiPSC survival, primary screen, ATPlite luminescence | 100% = ROCK inhibitor wells, 0% = DMSO | actives 0.044% (n = 360,000) | AID 602274, 2012 | survival enhancement, % at 20 µM; in the data active = survival enhancement above about 18%;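 also: cells exposed to compounds for 16 hours before the ATP read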
Jurkat NFkB conf – PMA/ionomycin-induced NF-kB reporter inhibitors, Jurkat retest, confirmation, T-cell NF-kB inhibitor project, cell-based, luminescence, single concentration. inhibition, % at 4 µM. Jurkat NF-kB luciferase, 16 h. shares compounds with Jurkat NFkB inh. actives 27% (n = 2,700);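 active = inhibition reaching about 45% at 4 µM in either replicate, limit read from the data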
Of the large screens only hits and unclear results are named; the others gave an inactive call (follow-up assays come after a bar, where shown). Hits are enriched below; roughly 1.8% of the tested compounds scored in any of these assays.

CCOc1ccc(-n2c(=S)sc3c(=O)[nH]c(SCC(=O)C(C)(C)C)nc32)cc1	none
O=C(Nc1cccc(-c2nc3cccnc3s2)c1)c1ccco1	none (no result: TAG inh)
COc1ccc(-c2coc3cc4oc(=O)cc(-c5ccccc5)c4cc23)cc1F	Jurkat NFkB inh 67 (no result: TAG inh) | Jurkat NFkB conf inactive
CC1(C)CC(N2CCOCC2)=CC(=[N+]2CCOCC2)C1	none
CCCOc1ccc(/C=N/Nc2cc(N3CCOCC3)ncn2)c(O)c1	Jurkat NFkB inh 55 (no result: TAG inh) | Jurkat NFkB conf 76
CCn1nc(C)cc1C(=O)N1CCCC(CCC(=O)NCc2ccccc2F)C1 (stereo unspecified)	none
COc1ccc(N=C2C(=Nc3ccc(OC)cc3)N(c3ccc(OC)cc3)C(=S)N2c2ccccc2)cc1	none (no result: TAG inh)
Cc1nn(-c2ccccc2)c(N)c1N=Nc1ccc2ccccc2c1	none (no result: Lipid droplet, TAG inh)
CN(CC(=O)NC1CCCc2ccccc21)S(=O)(=O)c1cccs1 (stereo unspecified)	none
O=c1c2ccccc2oc2ccc(-c3ccc4[nH]ccc4c3)cc12	none (no result: Lipid droplet) | Jurkat NFkB conf inactive
CN1CCN(c2ccccc2NC(=O)c2ccc(-c3ccc(Br)cc3)o2)CC1	Jurkat NFkB inh 50 | Jurkat NFkB conf inactive
CCN(CC)CCNC(=O)C(=O)Nc1cc2c3c(c1)CCN3C(=O)CC2	none (no result: TAG inh)
CC(=O)OC1C=CCC2C(=O)c3cccc(O)c3C(O)C12 (stereo unspecified)	none (no result: Lipid droplet, Jurkat NFkB inh, 697 NFkB inh)
CCOC(=O)c1cn(-c2c(C)n(C)n(-c3ccccc3)c2=O)c2c(F)c(F)c(F)cc2c1=O	none
COc1ccc(CNC(=O)CN(C(=O)CCC(=O)Nc2nccs2)c2ccc(C)cc2)cc1	none (no result: TAG inh)
CCN(CC)C(=O)C(=O)c1cccn1-c1c(Cl)cccc1C#N	none
O=C(Nc1ccccc1)c1ccc(-c2ccccc2)s1	none | Jurkat NFkB conf inactive
Cc1cc(C)cc(Nc2c(F)c(F)c(F)c(F)c2C(=O)O)c1	none (no result: TAG inh)
CCOC(=O)CSc1nc(-c2ccncc2)ccc1C#N	none (no result: Lipid droplet) | Jurkat NFkB conf inactive
COC(=O)N1[C@H](C)C=C[C@]1(Cc1ccccc1)C(=O)NCCCNc1ncc(C(F)(F)F)cc1Cl	none (no result: Lipid droplet, TAG inh)
COc1ccc2c(C)nc(Nc3nc(-c4ccccc4)cc(=O)[nH]3)nc2c1	Jurkat NFkB inh 89 | Jurkat NFkB conf 38
CCc1cccc2c(C(=O)CN3C(=O)NC4(CCCCCC4)C3=O)c[nH]c12	Jurkat NFkB inh 94 (no result: Lipid droplet) | Jurkat NFkB conf inactive
Cc1occc1C(=O)N/N=C/c1ccc(-c2ccccc2)cc1	none (no result: TAG inh) | Jurkat NFkB conf inactive
COc1cc(/C=C2\SC(=S)N(CCC(=O)Nc3ccc(O)cc3)C2=O)cc(OC)c1OC	none (no result: TAG inh)
CN(C)S(=O)(=O)c1ccc(Nc2nc(C3CC3)nc3c2nnn3Cc2ccccc2Cl)cc1	Jurkat NFkB inh 57.3 (no result: TAG inh) | Jurkat NFkB conf 65.4
Cc1nc(NC2=NCN(CCCN3CCOCC3)CN2)nc2c(C)cccc12	Jurkat NFkB inh 64 | Jurkat NFkB conf inactive
Cc1cc(C)c(C#N)c(SCc2nnc(-c3ccccc3[N+](=O)[O-])o2)n1	none | Jurkat NFkB conf inactive
O=C(C1CCCC1)N1CCN(S(=O)(=O)c2cccc(Cl)c2Cl)CC1	none (no result: TAG inh)
CCCCCNC1=CC(=O)CC(c2ccccc2)C1 (stereo unspecified)	none (no result: Lipid droplet)
CCOCCCNc1nc(C)nc2c1nnn2Cc1c(F)cccc1Cl	none
O=C(NCc1cccnc1)c1ccc(COc2ccccc2Cl)o1	Jurkat NFkB inh 56.1 | Jurkat NFkB conf inactive
COc1cc(C(=S)N2CCCCC2)ccc1OCC(=O)Nc1ccc(F)cc1	none (no result: TAG inh)
CNC[C@@H](CC1CCCCC1)NC[C@H](CC(C)C)NCCc1cccc(C(F)(F)F)c1	TAG inh 134, Jurkat NFkB inh 86 | Jurkat NFkB conf inactive
Cc1[nH]c2ccccc2c1/C=C/c1nc2ccccc2c(=O)[nH]1	none | Jurkat NFkB conf inactive
O=C1CC(c2ccccc2)Sc2nc3ccccc3n21 (stereo unspecified)	none (no result: Gli-Sufu block)
Cc1ccc(C2=NN3C(C2)c2ccccc2OC32C(=O)Nc3ccccc32)cc1 (stereo unspecified)	none (no result: Lipid droplet) | Jurkat NFkB conf inactive
COc1cccc2sc3ccc(C#CC4(O)CCCCC4)cc3c(=O)c12	none | Jurkat NFkB conf inactive
Cn1c(SC2=CS(=O)(=O)c3ccccc32)nc2ccccc21	Jurkat NFkB inh 74 (no result: Lipid droplet) | Jurkat NFkB conf inactive
COc1ccc(-c2cn[nH]c2-c2ccc(OCc3ccccc3)cc2O)cc1	none
CNC[C@@H](Cc1ccccc1)NC[C@@H](CC1CCCCC1)NCCCc1ccccc1	Jurkat NFkB inh 91 | Jurkat NFkB conf inactive
O=[N+]([O-])c1ccccc1/C=C/c1ccc2ccccc2n1	none (no result: Lipid droplet) | Jurkat NFkB conf inactive
O=C(Nc1cccnc1)c1ccc(COc2ccccc2Br)o1	none (no result: TAG inh)
CCn1ncc(C2=NOC(C(=O)NCc3ccccc3)C2)c1C (stereo unspecified)	Jurkat NFkB inh 74 (no result: TAG inh) | Jurkat NFkB conf inactive
COc1ccc(C(NC(=O)C2CCN(CCOc3ccc(Cl)cc3Cl)CC2)c2ccccn2)cc1 (stereo unspecified)	none (no result: Lipid droplet, Jurkat NFkB inh, Gli-Sufu block, 697 NFkB inh)
S=C(c1ccc(-c2ccccc2Cl)o1)N1CCCCC1	none
COc1ccccc1NC(=O)C1Cc2ccccc2CN1C(=O)c1ccco1 (stereo unspecified)	none (no result: TAG inh)
O=C(NC1CCCCC1)c1ccc(-c2ccccc2F)o1	none (no result: Lipid droplet) | Jurkat NFkB conf inactive
COc1ccc(NC(=O)/C(Cl)=C(/Cl)S(=O)Cc2ccc(Cl)cc2)cn1 (stereo unspecified)	TAG inh 88, Jurkat NFkB inh 101 | Jurkat NFkB conf 99
CCOc1ccc(N2CC(C(=O)N3CCN(c4ccccn4)CC3)CC2=O)cc1 (stereo unspecified)	none (no result: Lipid droplet)
CCN1C(=O)C(=Cc2cccc(OC)c2Oc2ccc([N+](=O)[O-])cc2[N+](=O)[O-])SC1=S	Jurkat NFkB inh 68 (no result: TAG inh) | Jurkat NFkB conf inactive
COc1cc(-c2noc(C)c2C(=O)N[C@@H](CO)Cc2ccccc2)cc(OC)c1OC	none (no result: Lipid droplet, Jurkat NFkB inh, 697 NFkB inh)
O=C(c1cccc(Cl)c1)N1CCC(N2CCC(C(=O)N3CCOCC3)CC2)CC1	none
COc1ccc(NC(=O)CSc2nnc(C)s2)cc1S(=O)(=O)N1CCOCC1	none (no result: Lipid droplet)
Cc1ccccc1-c1nnc(SCc2ccccc2F)o1	none (no result: Lipid droplet) | Jurkat NFkB conf inactive
O=[N+]([O-])c1ccc(Sc2ccccn2)nc1	none
O=C(Nc1nnc(-c2cccs2)s1)C1CC1	none
CCOC(=O)CSC1=C(C#N)C(c2ccc(C)o2)CC(=O)N1 (stereo unspecified)	Lipid droplet inconclusive, Jurkat NFkB inh 58.1 | Jurkat NFkB conf inactive
O=C(Nc1ccccc1)C1Cc2ccccc2CN1C(=O)c1ccco1 (stereo unspecified)	none | Jurkat NFkB conf inactive
Cc1cc(C)c2sc(NC(=O)C3=COCCO3)nc2c1	none | Jurkat NFkB conf inactive
O=C(Nc1ccc(-c2nc3cccnc3s2)cc1)c1cccnc1Cl	none | Jurkat NFkB conf inactive
Fc1ccccc1CSc1nnc(-c2cccnc2)o1	none

Source: PubChem BioAssay (Sanford-Burnham Center for Chemical Genomics)
